Experimental data pooled from the literature.
Organism: Acinetobacter baumannii
Effect on: microbial growth

C[C@H]1COc2c(N3CCN(C)CC3)c(F)cc3c(=O)c(C(=O)O)cn1c23  MIC (broth dilution): 3.3 µM
CN(C)c1cc(NC(=O)CNC(C)(C)C)c(O)c2c1C[C@H]1C[C@H]3[C@H](N(C)C)C(O)=C(C(N)=O)C(=O)[C@@]3(O)C(O)=C1C2=O  MIC (ATCC19606): 1.2 µg/mL
COc1ncc(O)c2c1C[C@H]1C[C@H]3[C@H](N(C)C)C(O)=C(C(N)=O)C(=O)[C@@]3(O)C(O)=C1C2=O.Cl.Cl  MIC (broth dilution; ATCC19606): 0.5 µg/mL
CCCCCCC/C=C/C(=O)N1C(=O)/C(=C(/C)O)C(=O)C1CCCCN (centres unmarked)  MIC (ATCC19606): > 200 µg/mL
O=C(CCCCCC[P+](c1ccccc1)(c1ccccc1)c1ccccc1)Nc1cc(O)c(O)c(O)c1.[Br-]  MIC (broth dilution; ATCC19606; 18 h): > 32 µg/mL
NCC[C@H](O)C(=O)N[C@@H]1C[C@H](N)[C@@H](O[C@H]2O[C@H](CN)[C@@H](O)[C@H](O)[C@H]2O)[C@H](O)[C@H]1O[C@H]1O[C@H](CO)[C@@H](O)[C@H](N)[C@H]1O  MIC: 2 µg/mL
O=C(Cc1ccc(O)c(O)c1)NCCCCCCCC[P+](c1ccccc1)(c1ccccc1)c1ccccc1.[Br-]  MIC (broth dilution; ATCC19606; 18 h): > 32 µg/mL
O=C(Nc1ccc([N+](=O)[O-])cc1F)c1ccccc1O  MIC (broth dilution; BAA1605): > 64 µg/mL
N=C(N)c1ccc(OCc2cc(Br)cc(COc3ccc(C(=N)N)cc3)c2)cc1  MIC (broth dilution; ATCC17978): > 200 µg/mL
NC1CCCCc2c1[nH]c1ccc(Cl)c(Cl)c21 (centres unmarked)  MIC (broth dilution; ATCC19606): 16 µg/mL
CNC(=O)c1cc(Oc2ccc(NC(=O)Nc3ccc(Cl)c(C(F)(F)F)c3)cc2)ccn1  MIC (DSM30007): > 100 µM
O=C(O)c1ccc(-n2cc(/C=N/Nc3cccc(Cl)c3)c(-c3cccc(F)c3)n2)cc1  MIC (ATCCBAA1605): 6.25 µg/mL
C[C@@H](O)[C@H]1C(=O)N2C(C(=O)O)=C(S[C@@H]3CN[C@H](C(=O)N(C)C)C3)[C@H](C)[C@H]12  MIC (broth dilution; KCCM40203; 16 h): 2 µM
O=C(O)c1ccc(-n2cc(/C=N/Nc3ccc(F)c(Cl)c3)c(-c3ccc4ccccc4c3)n2)cc1  MIC (ATCCBAA1605): 25 µg/mL
CCCCCCC/C=C/C(=O)N1C(=O)/C(=C(\O)CCCC)C(=O)C1CC(C)C (centres unmarked)  MIC (ATCC19606): 200 µg/mL
CN(C)c1ccc(O)c2c1C[C@H]1C[C@H]3[C@H](N(C)C)C(O)=C(C(N)=O)C(=O)[C@@]3(O)C(O)=C1C2=O  MIC (broth dilution; ATCC19606): 0.063 µg/mL
CN(C)[C@@H]1C(O)=C(C(N)=O)C(=O)[C@@]2(O)C(O)=C3C(=O)c4c(cc5ccc(-c6cccnc6)cc5c4O)C[C@H]3C[C@@H]12  MIC (broth dilution; ATCC19606): 32 µg/mL
